Measurements of several laboratories.
Lines come from different studies, so protocols differ.
Medium: plasma
Route: intravenous

| SMILES | test system | setting | clearance [mL/min/kg] |
| --- | --- | --- | --- |
| C[C@H]1CN(c2ccc(C3CCC(=O)NC3=O)cc2F)CCN1CC12CCC(NS(=O)(=O)c3ccc(Nc4ncc(C(F)(F)F)c(N5CCC[C@](C)(O)C5)n4)c(F)c3)(CC1)CO2 (stereo partly drawn) | rat | 2 mg/kg | 18 |
| C=CCn1c(=O)c2cnc(Nc3ccc(N4CCN(C)CC4)cc3)nc2n1-c1ccc2c(n1)[C@@](O)(CC)CC2 | rat | 3 mg/kg | 33 |
| COc1cc(-c2cc(C(C)=O)n3ccccc23)c(OC)cc1Cn1ccnc1 | male Sprague-Dawley rat | 5 mg/kg | 20.1 |
| Cc1nc(Nc2ncc(C(=O)Nc3c(C)cccc3Cl)s2)cc(N2CCN(CCO)CC2)n1 | male Sprague-Dawley rat | 1 mg/kg | 21.7 |
| O=c1c(NCCc2cccc(Cl)c2)c(Nc2ccc(Cl)cc2)c1=O | male Sprague-Dawley rat | 1 mg/kg | 29.3 |
| CNS(=O)(=O)c1ccc(Nc2ncc3cc(Cl)c(=O)n(C4CCCC4)c3n2)c(C)c1 | rat | 2 mg/kg | 50 |
| COc1ccc(-c2coc3cc(O)cc(O)c3c2=O)cc1 | rat | 2 mg/kg | 48.9 |
| Cc1nc(Nc2ncc(C(=O)Nc3c(C)cccc3Cl)s2)cc(N2CC[C@H](N)C2)n1 | male Sprague-Dawley rat | 1 mg/kg | 51.7 |
| COc1ccc(N(Cc2csc(-c3ccccc3)n2)C(=O)CCCCCC(=O)NO)cc1 | female Sprague-Dawley rat | 5 mg/kg | 6810 |
| [2H]c1cc(C)c(NC(=O)c2cnc(Nc3cc(N4CCC(O)CC4)nc(C)n3)s2)c(Cl)c1 | male Sprague-Dawley rat | 1 mg/kg | 33.3 |
| O=C1CCC(N2Cc3cc(C4CCN(Cc5ccccc5)CC4)ccc3C2=O)C(=O)N1 (stereo not drawn) | male Sprague-Dawley rat | 1 mg/kg | 51.4 |
| Cc1cc(S(=O)(=O)NC2CC(N3CCN(CC4CCN(c5cccc6c5n(C)c(=O)n6C5CCC(=O)NC5=O)CC4)C4(CC4)C3)C2)ccc1Nc1ncc(C(F)(F)F)c(N2CCC[C@](C)(O)C2)n1 (stereo partly drawn) | rat | 2 mg/kg | 35 |
